How the values were obtained:
[1] = molecular target: T1, GABA-A receptor; alpha-1/beta-3/gamma-2 (Homo sapiens) (UniProt P14867+P18507+P28472); experiment: Modulatory effect on coapplication with GABA at human Gamma-aminobutyric acid A receptor alpha-1-beta-3-gamma-2 in Xenopus oocyte.
Outline: (§1)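 Two-electrode voltage clamp of Xenopus oocytes transiently expressing human α1, α2 or α3 β3γ2S receptors. Test compound is co-applied with GABA at its EC20 (GABA range 4-30 µM). Result is the % change in GABA current, mean (SEM), n = 3-7, at the stated test compound concentration (µM).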

[2] = molecular target: T2, GABA-A receptor; alpha-2/beta-3/gamma-2 (Homo sapiens, UniProt P18507+P28472+P47869); experiment: Displacement of [3H]Ro-151788 from human Gamma-aminobutyric acid A receptor alpha-2-beta-3-gamma-2 stably expressed in L(tk-) cells; type: cell-based
T2 sequence (P18507 whole entry): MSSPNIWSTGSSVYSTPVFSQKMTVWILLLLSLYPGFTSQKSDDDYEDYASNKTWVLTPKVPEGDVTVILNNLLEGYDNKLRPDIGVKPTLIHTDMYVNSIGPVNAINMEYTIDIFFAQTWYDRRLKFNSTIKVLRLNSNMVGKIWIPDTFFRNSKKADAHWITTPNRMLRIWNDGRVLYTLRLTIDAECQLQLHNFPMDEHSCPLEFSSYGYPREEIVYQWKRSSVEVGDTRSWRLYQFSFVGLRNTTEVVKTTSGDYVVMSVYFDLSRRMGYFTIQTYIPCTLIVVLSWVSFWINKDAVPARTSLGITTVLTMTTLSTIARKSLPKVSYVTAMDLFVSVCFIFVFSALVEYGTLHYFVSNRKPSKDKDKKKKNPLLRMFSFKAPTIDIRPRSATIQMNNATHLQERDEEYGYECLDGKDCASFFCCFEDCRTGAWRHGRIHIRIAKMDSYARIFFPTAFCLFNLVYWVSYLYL
T2 sequence (P28472 whole entry): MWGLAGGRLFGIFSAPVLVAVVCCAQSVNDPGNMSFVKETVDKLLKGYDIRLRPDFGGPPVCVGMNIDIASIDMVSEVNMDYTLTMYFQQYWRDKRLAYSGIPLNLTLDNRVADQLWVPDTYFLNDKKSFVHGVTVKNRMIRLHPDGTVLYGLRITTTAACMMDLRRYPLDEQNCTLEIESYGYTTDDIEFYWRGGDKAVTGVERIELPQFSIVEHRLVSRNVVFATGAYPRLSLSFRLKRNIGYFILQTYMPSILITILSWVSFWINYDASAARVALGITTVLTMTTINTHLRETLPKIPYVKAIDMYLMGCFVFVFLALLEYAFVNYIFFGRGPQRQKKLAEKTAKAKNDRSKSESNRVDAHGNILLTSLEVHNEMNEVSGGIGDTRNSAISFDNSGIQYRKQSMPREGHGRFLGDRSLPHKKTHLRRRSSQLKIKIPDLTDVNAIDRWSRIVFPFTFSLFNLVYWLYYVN
T2 sequence (P47869 whole entry): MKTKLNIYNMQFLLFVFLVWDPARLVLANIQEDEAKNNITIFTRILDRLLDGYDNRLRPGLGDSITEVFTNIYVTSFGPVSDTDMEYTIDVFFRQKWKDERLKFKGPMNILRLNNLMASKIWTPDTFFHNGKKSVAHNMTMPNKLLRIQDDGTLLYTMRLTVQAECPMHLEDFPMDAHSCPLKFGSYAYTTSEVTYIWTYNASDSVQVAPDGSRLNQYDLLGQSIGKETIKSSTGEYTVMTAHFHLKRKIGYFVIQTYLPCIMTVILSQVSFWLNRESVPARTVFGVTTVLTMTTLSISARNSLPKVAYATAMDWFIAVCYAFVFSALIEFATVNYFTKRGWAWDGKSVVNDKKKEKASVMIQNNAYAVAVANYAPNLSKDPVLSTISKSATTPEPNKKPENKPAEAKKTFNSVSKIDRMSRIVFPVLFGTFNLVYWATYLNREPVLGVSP
Outline: (§2)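 Competition binding against [3H]Ro15-1788 on cloned human α1/α2/α3/α5 β3γ2S receptors stably expressed in L(tk-) cells. Six to eight test concentrations spaced in half-log steps. Ki given as mean (SEM), n = 3-5, reported to two significant figures.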

[3] = molecular target: T3, GABA-A receptor; alpha-5/beta-3/gamma-2 (Homo sapiens, UniProt P18507+P28472+P31644); experiment: Displacement of [3H]Ro-151788 from human GABA-A receptor alpha-5-beta-3-gamma-2 subunits expressed in L(tk-) cells (<50% inhibition at 2 uM); type: cell-based
T3 sequence (P18507 whole entry): T2 sequence (P18507 whole entry)
T3 sequence (P28472 whole entry): T2 sequence (P28472 whole entry)
T3 sequence (P31644 whole entry): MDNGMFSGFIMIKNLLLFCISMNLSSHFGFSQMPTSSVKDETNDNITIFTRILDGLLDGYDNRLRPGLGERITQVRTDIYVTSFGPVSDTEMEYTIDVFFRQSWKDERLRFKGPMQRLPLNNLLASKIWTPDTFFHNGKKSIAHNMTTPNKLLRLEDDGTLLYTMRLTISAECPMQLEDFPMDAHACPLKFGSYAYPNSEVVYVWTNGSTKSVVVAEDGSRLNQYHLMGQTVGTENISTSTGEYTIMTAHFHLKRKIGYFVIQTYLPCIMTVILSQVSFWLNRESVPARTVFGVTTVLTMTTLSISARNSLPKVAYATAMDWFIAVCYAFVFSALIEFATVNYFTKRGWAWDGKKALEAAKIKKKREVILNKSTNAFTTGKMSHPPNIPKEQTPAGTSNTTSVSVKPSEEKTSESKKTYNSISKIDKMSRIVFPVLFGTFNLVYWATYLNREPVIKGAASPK

[4] = molecular target: T4, GABA-A receptor; alpha-3/beta-3/gamma-2 (Homo sapiens, UniProt P18507+P28472+P34903); experiment: Binding affinity by displacement of [3H]Ro-151788 from recombinant human gamma-aminobutyric-acid A receptor alpha3,beta3,gamma2 stably expressed in L cells; type: cell-based; outline: as §2
T4 sequence (P18507 whole entry): T2 sequence (P18507 whole entry)
T4 sequence (P28472 whole entry): T2 sequence (P28472 whole entry)
T4 sequence (P34903 whole entry): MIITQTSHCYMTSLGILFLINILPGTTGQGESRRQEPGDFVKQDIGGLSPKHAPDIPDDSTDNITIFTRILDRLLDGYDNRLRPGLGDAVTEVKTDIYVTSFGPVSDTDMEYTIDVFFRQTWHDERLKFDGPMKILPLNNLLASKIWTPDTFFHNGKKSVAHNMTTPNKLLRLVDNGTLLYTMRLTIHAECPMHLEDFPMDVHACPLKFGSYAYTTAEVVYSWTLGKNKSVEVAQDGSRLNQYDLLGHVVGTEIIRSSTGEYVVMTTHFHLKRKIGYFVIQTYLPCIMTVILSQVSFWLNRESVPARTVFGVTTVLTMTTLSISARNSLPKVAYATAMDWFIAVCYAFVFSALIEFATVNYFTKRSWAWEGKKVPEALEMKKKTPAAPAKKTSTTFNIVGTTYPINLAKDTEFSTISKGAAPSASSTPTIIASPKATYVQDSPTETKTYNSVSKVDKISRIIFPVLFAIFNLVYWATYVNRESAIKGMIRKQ

[5] = molecular target: GABA-A receptor; alpha-2/beta-3/gamma-2 (Homo sapiens) (UniProt P18507+P28472+P47869); experiment: Modulatory effect on coapplication with GABA at human Gamma-aminobutyric acid A receptor alpha-2-beta-3-gamma-2 expressed inXenopus oocytes; type: cell-based; settings: Oocyte; outline: as §1
[6] = molecular target: GABA-A receptor; alpha-3/beta-3/gamma-2 (Homo sapiens) (UniProt P18507+P28472+P34903); experiment: Modulatory effect on coapplication with GABA at human Gamma-aminobutyric acid A receptor alpha-3-beta-3-gamma-2 in Xenopus oocytes.; type: cell-based; settings: Oocyte; outline: as §1
[7] = molecular target: T3, GABA-A receptor; alpha-5/beta-3/gamma-2; experiment: Inhibition of [3H]Ro-151788 binding to human GABA A receptor (alpha-5-beta-3-gamma-2) stably expressed in L(tk-) cells.; type: cell-based; outline: as §2
[8] = molecular target: T5, GABA-A receptor; alpha-1/beta-3/gamma-2 (Homo sapiens, UniProt P14867+P18507+P28472); experiment: Displacement of [3H]Ro-151788 from human GABA-A receptor alpha-1-beta-3-gamma-2 subunits expressed in L(tk-) cells (<50% inhibition at 100 uM); type: cell-based
T5 sequence (P14867 whole entry): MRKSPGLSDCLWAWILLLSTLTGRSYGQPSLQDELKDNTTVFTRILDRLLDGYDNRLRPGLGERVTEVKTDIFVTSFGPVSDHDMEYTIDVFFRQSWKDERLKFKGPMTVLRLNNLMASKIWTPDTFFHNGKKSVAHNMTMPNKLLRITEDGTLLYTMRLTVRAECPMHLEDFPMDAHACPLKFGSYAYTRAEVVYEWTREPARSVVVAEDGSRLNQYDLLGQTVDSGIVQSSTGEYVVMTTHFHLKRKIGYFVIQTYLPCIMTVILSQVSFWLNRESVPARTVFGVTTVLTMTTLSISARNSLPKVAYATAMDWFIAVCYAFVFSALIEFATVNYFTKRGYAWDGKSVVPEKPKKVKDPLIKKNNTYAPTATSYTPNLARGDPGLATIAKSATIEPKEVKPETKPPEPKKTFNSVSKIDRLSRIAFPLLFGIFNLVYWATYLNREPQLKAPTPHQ
T5 sequence (P18507 whole entry): T2 sequence (P18507 whole entry)
T5 sequence (P28472 whole entry): T2 sequence (P28472 whole entry)

[9] = molecular target: T2, GABA-A receptor; alpha-2/beta-3/gamma-2; experiment: Displacement of [3H]Ro-151788 from human GABA-A receptor alpha-2-beta-3-gamma-2 subunits expressed in L(tk-) cells (<50% inhibition at 2 uM); type: cell-based
[10] = molecular target: T3, GABA-A receptor; alpha-5/beta-3/gamma-2; experiment: Displacement of [3H]Ro-151788 from human GABA-A receptor alpha-5-beta-3-gamma-2 subunits expressed in L(tk-) cells; type: cell-based; outline: as §2
[11] = molecular target: T5, GABA-A receptor; alpha-1/beta-3/gamma-2; experiment: Displacement of [3H]Ro-151788 from human GABA-A receptor alpha-1-beta-3-gamma-2 subunits expressed in L(tk-) cells (<50% inhibition at 3 uM); type: cell-based
[12] = molecular target: T5, GABA-A receptor; alpha-1/beta-3/gamma-2; experiment: Displacement of [3H]Ro-151788 from human GABA-A receptor alpha-1-beta-3-gamma-2 subunits expressed in L(tk-) cells (<50% inhibition at 10 uM); type: cell-based
[13] = molecular target: T1, GABA-A receptor; alpha-1/beta-3/gamma-2 (Homo sapiens); experiment: Modulatory effect on coapplication with GABA at human Gamma-aminobutyric acid A receptor alpha-1-beta-3-gamma-2 expressed in Xenopus oocytes; type: cell-based; settings: Oocyte; outline: as §1
[14] = molecular target: T5, GABA-A receptor; alpha-1/beta-3/gamma-2; experiment: Inhibition of [3H]Ro-151788 binding to human GABA A receptor (alpha-1-beta-3-gamma-2) stably expressed in L(tk-) cells.; type: cell-based

| SMILES | percent modulation of GABA EC20 response [1] | Ki [2] | Ki [3] | Ki [4] | percent modulation of GABA EC20 response [5] | percent modulation of GABA EC20 response [6] | Ki [7] | Ki [8] | Ki [9] | Ki [10] | Ki [11] | Ki [12] | EC20 [13] | Ki [14] |
| --- | --- | --- | --- | --- | --- | --- | --- | --- | --- | --- | --- | --- | --- | --- |
| COc1ccc(-c2cc(C#N)c(=O)n(C)c2-c2ccc(N(C)C)cc2)cc1 | 7% | 1800 nM | > 667 nM | 860 nM | -16% | 8% |  |  |  |  |  |  |  |  |
| COc1ccc(-c2cc(C#N)c(O)nc2-c2ccc(N(C)C)cc2)cc1 |  | > 30000 nM |  | > 30000 nM |  |  | > 667 nM | > 30000 nM |  |  |  |  |  |  |
| COc1ccc(-c2cc(-c3nc(C)no3)c(=O)n(C)c2-c2ccncc2)cc1 |  |  |  | > 1000 nM |  |  |  |  | > 667 nM | > 667 nM | > 1000 nM |  |  |  |

Continued by falling Ki [4], values first:

| percent modulation of GABA EC20 response [1] | Ki [2] | Ki [3] | Ki [4] | percent modulation of GABA EC20 response [5] | percent modulation of GABA EC20 response [6] | Ki [7] | Ki [8] | Ki [9] | Ki [10] | Ki [11] | Ki [12] | EC20 [13] | Ki [14] | SMILES |
| --- | --- | --- | --- | --- | --- | --- | --- | --- | --- | --- | --- | --- | --- | --- |
| 181% | 600 nM |  | 250 nM | 81% | 132% | > 667 nM |  |  |  |  | > 3000 nM |  |  | COC(=O)c1cc(-c2ccc(OC)cc2)c(-c2ccc(N(C)C)cc2)n(C)c1=O |
|  | 23 nM |  | 15 nM | 15% | 36% | 350 nM |  |  |  |  |  | 9% | 30 nM | COc1ccc(-c2cc(-c3cccs3)c(=O)n(C)c2-c2ccncc2)cc1 |
